Molecules are shown by their SMILES. Converted amounts (≈) assume the structure as drawn. The source made the active and inactive calls. The rule behind the calls is not given here. Where only a bound is given, the exact number is not on record here.

Test [1] has as its system Enterococcus faecium. As to the kind of experiment: Ratio of MBC to MIC for vancomycin-resistant Enterococcus faecium F935 expressing VanA. The format is functional.
Test [2] deals with Enterococcus faecium. Put plainly: Antibacterial activity against vancomycin-resistant Enterococcus faecium F935 expressing VanA assessed as reduction of bacterial count at >=2 times MIC concentration within 4 hrs by time kill assay. The class given is functional, organism-based. An outline of the steps: (§1)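 Time-kill in LB broth with multiples of the broth microdilution MIC (1/2 to 8× MIC). Starting inoculum about 5 × 10^5 CFU/mL, incubated at 35 °C. Samples taken at 0, 2, 4, 6 and 24 h, dilution-plated on LB agar, and counted after 24 h. Detection limit 100 CFU/mL.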

Test [3] concerns Staphylococcus aureus. Put plainly: Antibacterial activity against methicillin-resistant Staphylococcus aureus 8-8S after 24 hrs by broth microdilution method. The class given is functional. An outline of the steps: (§2)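 2-fold serial dilutions of test agent in […], DMSO under 5% final. Inoculum about 5 × 10^5 CFU/mL, confirmed by LB agar plating. Incubated 24 h at 35 °C in ambient air. MIC is the lowest concentration with no visible growth. Three repeats; oxacillin, vancomycin and chloramphenicol as positive controls.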
For orientation: Dilution methods test growth across graded concentrations, often in twofold steps.

The subject of test [4] is Enterococcus faecalis. As to the kind of experiment: Antibacterial activity against Enterococcus faecalis after 24 hrs by broth microdilution method. The format is functional. Put shortly:
(§3)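 2-fold serial dilutions of test agent in LB broth, DMSO under 5% final. Inoculum about 5 × 10^5 CFU/mL, confirmed by LB agar plating. Incubated 24 h at 35 °C in ambient air. MIC is the lowest concentration with no visible growth. Three repeats; oxacillin, vancomycin and chloramphenicol as positive controls.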

Test [5] has as its system Enterococcus faecium. As to the kind of experiment: Antibacterial activity against vancomycin-resistant Enterococcus faecium F935 expressing VanA assessed as reduction of bacterial count at MIC up to 6 hrs by time kill assay. The format is functional, organism-based. Put shortly:
as §1

Test [6] deals with Staphylococcus aureus. As to the kind of experiment: Antibacterial activity against methicillin-resistant Staphylococcus aureus 8-8S after 48 hrs by broth microdilution method. The format is functional.
Test [7] deals with Enterococcus faecalis. As to the kind of experiment: Antibacterial activity against Enterococcus faecalis after 48 hrs by broth microdilution method. The format is functional.
The test system of test [8] is Enterococcus faecalis. As to the kind of experiment: Antibacterial activity against vancomycin-resistant Enterococcus faecalis CKU-17 expressing VanB assessed as reduction of bacterial count at >=2 times MIC within 4 hrs by time kill assay. The format is functional, organism-based. Put shortly: as §1
The next test concerns OVCAR-3. Put plainly: Cytotoxicity against human OVCAR-3 cells after 48 hrs by MTT assay. The class given is functional. Conditions: OVCAR-3, 48 h, read-out: CD50 (the source's name). Put shortly:
(§4)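 Cells seeded at 5 × 10^3 per well, grown 24 h, then given 2-fold dilutions of sample for 48 h. Medium replaced with serum-free medium, MTT added (5 mg/mL stock) for 2 h at 37 °C, formazan dissolved in DMSO, OD read at 550 nm. CD50 is the concentration giving 50% reduction in net cell increase. Quadruplicate, repeated at least twice.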
On the technique in general: Tetrazolium assays rely on reduction of a dye to a coloured formazan, in cell work by metabolically active cells.

The subject of test [9] is Enterococcus faecalis. As to the kind of experiment: Antibacterial activity against vancomycin-resistant Enterococcus faecalis CKU-17 expressing VanB assessed as reduction of bacterial count at MIC up to 6 hrs by time kill assay. The class given is functional, organism-based. An outline of the steps: as §1
Another test relates to HepG2. As to the kind of experiment: Cytotoxicity against human HepG2 cells after 48 hrs by MTT assay. The format is functional. Conditions: HepG2, 48 h, read-out: CD50 (the source's name). Put shortly: as §4
The test system of test [10] is Staphylococcus aureus. As to the kind of experiment: Antibacterial activity against Staphylococcus aureus after 48 hrs by broth microdilution method. The class given is functional.
Test [11] concerns Enterococcus faecalis. Put plainly: Ratio of MBC to MIC for Enterococcus faecalis. The class given is functional.
In test [12] the test system is Enterococcus faecalis. As to the kind of experiment: Antibacterial activity against vancomycin-resistant Enterococcus faecalis CKU-17 expressing VanB after 48 hrs by broth microdilution method. Conditions: CKU-17, 48 h. The format is functional.
The next test concerns Pseudomonas aeruginosa. Put plainly: Antibacterial activity against Pseudomonas aeruginosa up to 100 ug/mL after 24 hrs by broth microdilution method. The format is functional, organism-based. Put shortly: (§5)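 Broth microdilution with 2-fold serial dilutions in LB broth, compounds from DMSO stocks (DMSO below 5% final), inoculum about 5 × 10^5 CFU/mL. Incubated 24 h at 35 °C in ambient air. MIC is the lowest concentration with no visible growth. Experiments repeated three times.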

Test [13] deals with Enterococcus faecalis. As to the kind of experiment: Antibacterial activity against vancomycin-resistant Enterococcus faecalis CKU-17 expressing VanB after 24 hrs by broth microdilution method. The format is functional. To be noted: CKU-17, 24 h. Put shortly: as §3
The test system of test [14] is Staphylococcus aureus. Put plainly: Antibacterial activity against Staphylococcus aureus after 24 hrs by broth microdilution method. The format is functional. Put shortly:
as §2

The subject of another test is Escherichia coli. As to the kind of experiment: Antibacterial activity against Escherichia coli up to 100 ug/mL after 24 hrs by broth microdilution method. The format is functional, organism-based. Put shortly:
as §5

The test system of test [15] is Enterococcus faecium. As to the kind of experiment: Antibacterial activity against vancomycin-resistant Enterococcus faecium F935 expressing VanA after 48 hrs by broth microdilution method. Conditions: F935, 48 h. The class given is functional.
In test [16] the test system is Staphylococcus aureus. As to the kind of experiment: Ratio of MBC to MIC for Staphylococcus aureus. The format is functional.
Another test deals with HeLa. Put plainly: Cytotoxicity against human HeLa cells after 48 hrs by MTT assay. To be noted: read-out: CD50 (the source's name). The format is functional. Put shortly:
as §4

Test [17] relates to Enterococcus faecium. Put plainly: Antibacterial activity against vancomycin-resistant Enterococcus faecium F935 expressing VanA after 24 hrs by broth microdilution method. The format is functional. Conditions: F935, 24 h. Put shortly: as §3
For test [18], the system named is Enterococcus faecium. Put plainly: Antibacterial activity against vancomycin-resistant Enterococcus faecium F935 expressing VanA assessed as reduction of bacterial count by time kill assay. The class given is functional, organism-based. An outline of the steps: as §1
Test [19] deals with Enterococcus faecalis. Put plainly: Antibacterial activity against vancomycin-resistant Enterococcus faecalis CKU-17 expressing VanB assessed as reduction of bacterial count by time kill assay. The class given is functional, organism-based. An outline of the steps:
as §1

Test [20] deals with Staphylococcus aureus. As to the kind of experiment: Antibacterial activity against methicillin-resistant Staphylococcus aureus 8-8S assessed as reduction of bacterial count at 0.5 MIC within 2 hrs by time kill assay. The class given is functional. Also on record: scale not given: the % may be the effect or the level left. Put shortly:
(§6)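 Time-kill in Mueller-Hinton broth with multiples of the broth microdilution MIC. Starting inoculum about 5 × 10^5 CFU/mL, incubated at 35 °C. Samples taken at 0, 2, 4, 6 and 24 h, dilution-plated on LB agar, and counted after 24 h. Detection limit 100 CFU/mL; bactericidal means 3 log or greater reduction.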

Test [21] concerns Staphylococcus aureus. Put plainly: Antibacterial activity against methicillin-resistant Staphylococcus aureus 8-8S assessed as reduction of bacterial count at MIC within 2 hrs by time kill assay. The format is functional, organism-based. An outline of the steps: as §6
Test [22] concerns Enterococcus faecalis. As to the kind of experiment: Ratio of MBC to MIC for vancomycin-resistant Enterococcus faecalis CKU-17 expressing VanB. The class given is functional.
Test [23] has as its system Staphylococcus aureus. Put plainly: Ratio of MBC to MIC for methicillin-resistant Staphylococcus aureus 8-8S. The format is functional.

Turning to `CC(C)=CC[C@H](OC(=O)CC(C)C)C1=CC(=O)c2c(O)ccc(O)c2C1=O` [ISOVALERYL ALKANNIN], the Ratio entry in the test with Enterococcus faecium [1], in the test with Enterococcus faecalis [11] and with Staphylococcus aureus [16] was “<=2” each time. For the same compound, the outcome in the test with Enterococcus faecium [2], in the test with Enterococcus faecium [5], with Enterococcus faecalis [8] and in the test on Enterococcus faecalis [9] was Active. Further, the MIC (usually the lowest concentration that inhibits growth of the organism) in the test with Staphylococcus aureus [3] was 3.13 µg/mL (≈ 8.4 µM); in the test with Enterococcus faecalis [4] it was 3.13 µg/mL (≈ 8.4 µM); in the test with Enterococcus faecalis [13], 3.13 µg/mL (≈ 8.4 µM); against Staphylococcus aureus [14] it was 1.56 µg/mL (≈ 4.19 µM); with Enterococcus faecium [17], 3.13 µg/mL (≈ 8.4 µM). Also, the minimal bactericidal concentration (MBC) (in general, the lowest tested concentration that kills the bacteria rather than only halting them) is 3.13 µg/mL (≈ 8.4 µM) against Staphylococcus aureus [6]; 3.13 µg/mL (≈ 8.4 µM) against Enterococcus faecalis [7]; 1.56 µg/mL (≈ 4.19 µM) in the test with Staphylococcus aureus [10]; 3.13 µg/mL (≈ 8.4 µM) in the test with Enterococcus faecalis [12]; 3.13 µg/mL (≈ 8.4 µM) against Enterococcus faecium [15]. Also, the CC50 came out at 0.9 µg/mL (≈ 2.42 µM) in the test with OVCAR-3, 2.2 µg/mL (≈ 5.91 µM) with HepG2 and 1.7 µg/mL (≈ 4.56 µM) in the test with HeLa. Further, the outcome with Pseudomonas aeruginosa and in the test on Escherichia coli was inactive.
Regarding `CC(=O)O[C@@H](CC=C(C)C)C1=CC(=O)c2c(O)ccc(O)c2C1=O` [ACETYLALKANNIN], the Ratio result with Enterococcus faecium [1], with Enterococcus faecalis [11] and in the test with Staphylococcus aureus [16] was “<=2” throughout. Moreover, the minimal inhibitory concentration (MIC) worked out at 1.56 µg/mL (≈ 4.72 µM) with Staphylococcus aureus [3]; 3.13 µg/mL (≈ 9.48 µM) in the test on Enterococcus faecalis [4]; 6.25 µg/mL (≈ 18.9 µM) in the test with Enterococcus faecalis [13]; 1.56 µg/mL (≈ 4.72 µM) against Staphylococcus aureus [14]; 6.25 µg/mL (≈ 18.9 µM) against Enterococcus faecium [17]. The minimum bactericidal concentration (MBC) with Staphylococcus aureus [6] amounted to 1.56 µg/mL (≈ 4.72 µM); against Enterococcus faecalis [7] it was 3.13 µg/mL (≈ 9.48 µM); against Staphylococcus aureus [10] it was 1.56 µg/mL (≈ 4.72 µM); with Enterococcus faecalis [12], 6.25 µg/mL (≈ 18.9 µM); against Enterococcus faecium [15] it was 6.25 µg/mL (≈ 18.9 µM). For the same compound, the Activity entry is “Dose-dependent effect” with Enterococcus faecium [18], “Dose-dependent effect” with Enterococcus faecalis [19] and “>=99.9%” in the test on Staphylococcus aureus [20]. Further, the values for the CC50 in the test with OVCAR-3, in the test on HepG2 and in the test with HeLa were 1.5 µg/mL (≈ 4.54 µM), 2 µg/mL (≈ 6.05 µM) and 1.5 µg/mL (≈ 4.54 µM), respectively. Also, the result with Pseudomonas aeruginosa and in the test with Escherichia coli was inactive. Besides, in the test with Staphylococcus aureus [21], the outcome was Active.
Turning to `CC1=CC(=O)c2c(O)cccc2C1=O` [PLUMBAGIN], the Ratio result in the test on Enterococcus faecium [1], in the test with Enterococcus faecalis [22], in the test on Staphylococcus aureus [23], in the test with Enterococcus faecalis [11] and with Staphylococcus aureus [16] was “>=4” in each case. Also, the minimum inhibitory concentration (MIC) is 3.13 µg/mL (≈ 16.6 µM) against Staphylococcus aureus [3]; 25 µg/mL (≈ 133 µM) with Enterococcus faecalis [4]; 12.5 µg/mL (≈ 66.4 µM) with Enterococcus faecalis [13]; 3.13 µg/mL (≈ 16.6 µM) in the test with Staphylococcus aureus [14]; 12.5 µg/mL (≈ 66.4 µM) in the test on Enterococcus faecium [17]. The minimal bactericidal concentration (MBC) turned out to be 25 µg/mL (≈ 133 µM) with Staphylococcus aureus [6]; 100 µg/mL (≈ 531 µM) in the test with Enterococcus faecalis [7]; 25 µg/mL (≈ 133 µM) in the test on Staphylococcus aureus [10]; 50 µg/mL (≈ 266 µM) with Enterococcus faecalis [12]; 50 µg/mL (≈ 266 µM) in the test on Enterococcus faecium [15].
With `CC[C@@H](C)C(=O)O[C@@H](CC=C(C)C)C1=CC(=O)c2c(O)ccc(O)c2C1=O`, the Ratio entry in the test with Enterococcus faecium [1], in the test on Enterococcus faecalis [11] and in the test with Staphylococcus aureus [16] was “<=2” in each case. The minimal inhibitory concentration (MIC) in the test on Staphylococcus aureus [3] is 3.13 µg/mL (≈ 8.4 µM); with Enterococcus faecalis [4] it was 3.13 µg/mL (≈ 8.4 µM); against Enterococcus faecalis [13], 3.13 µg/mL (≈ 8.4 µM); with Staphylococcus aureus [14], 1.56 µg/mL (≈ 4.19 µM); against Enterococcus faecium [17], 3.13 µg/mL (≈ 8.4 µM). Moreover, the MBC against Staphylococcus aureus [6] stood at 3.13 µg/mL (≈ 8.4 µM); in the test on Enterococcus faecalis [7], 6.25 µg/mL (≈ 16.8 µM); against Staphylococcus aureus [10], 1.56 µg/mL (≈ 4.19 µM); with Enterococcus faecalis [12], 6.25 µg/mL (≈ 16.8 µM); against Enterococcus faecium [15] it was 6.25 µg/mL (≈ 16.8 µM). Besides, the results for the CC50 in the test on OVCAR-3, in the test with HepG2 and with HeLa were 1.7 µg/mL (≈ 4.56 µM), 5 µg/mL (≈ 13.4 µM) and 3.9 µg/mL (≈ 10.5 µM), respectively. Moreover, the outcome in the test with Pseudomonas aeruginosa and with Escherichia coli was inactive.

The values above are taken from ChEMBL document CHEMBL1150162, “Antimicrobial activities of naphthazarins from Arnebia euchroma” (2002).
